Source: paper PMC4547841 (Bioorganic & medicinal chemistry letters, 2013)

Experiments:
hsp90 and immunophilins = conditions: millimolar concentration; ref [28]; cited from earlier work
heat shock response = experiment: Heat shock response; format: cell-based; conditions: HeLa; 17-AAG 100 nM and 1 μM, CA1 and SM145 5 μM and 50 μM; hsp70, hsp90, HSF1 levels
FKBP52 = FKBP52 protein level in HeLa cell lysate, western blot; format: cell-based; conditions: n≥3
Outline: (§1)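 HeLa cells treated with test compounds at two concentrations each (100nM and 1μM, or 5μM and 50μM). Cell lysates analysed by western blot. Bands quantitated by densitometry, normalized to GAPDH and to DMSO control. n≥3, mean±SEM.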

hsp90 [1] = experiment: Luciferase refolding assays; format: biochemical; conditions: 17-AAG 1 μM, SM145 50 μM (Figure 3); CA1 in Supplemental Figure S3
Outline: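 Refolding of heat-denatured firefly luciferase, read as luciferase activity over time up to 2 h, in two systems: rabbit reticulocyte lysate, and a pure protein system with 1μM hsp70, 0.2μM hsp40, 0.1μM HOP and 0.5μM hsp90. Test compounds at 1μM or 50μM. n=3, mean±SEM.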

HSF1 = HSF1 protein level in HeLa cell lysate, western blot; format: cell-based; conditions: 17-AAG 100 nM and 1 μM, normalized to GAPDH and DMSO control, n≥3
Outline: as §1

hsp90 and FKBP51 = experiment: TPR co-chaperone and hsp90 binding assay, FKBP51
Outline: (§2)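 Binding of each TPR co-chaperone (Unc45, CHIP, TOM70, HOP, Cyp40, FKBP52, FKBP51) to hsp90 measured with increasing test compound, 0–5μM or 0–10μM depending on compound.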

hsp90 [2] = experiment: hsp90 protein level in HeLa cell lysate, western blot; format: cell-based; conditions: 17-AAG 100 nM and 1 μM, normalized to GAPDH and DMSO control, n≥3
Outline: as §1

[3] = test system: glucocorticoid receptor (GR); experiment: Glucocorticoid receptor; format: cell-based; conditions: HeLa; 17-AAG 100 nM and 1 μM; n≥3
Outline: as §1

hsp90 and TOM70 = experiment: TPR co-chaperone and hsp90 binding assay, TOM70
Outline: as §2

hsp70 = hsp70 protein level in HeLa cell lysate, western blot; format: cell-based; conditions: normalized to GAPDH and DMSO control, n≥3
Outline: as §1

FKBP51 = FKBP51 protein level in HeLa cell lysate, western blot; format: cell-based; conditions: n≥3
Outline: as §1

HeLa cells = conditions: assay not described; HeLa treated at IC50 and ten-fold over IC50; ref [36]; cited from earlier work
hsp90 and Cyp40 = experiment: TPR co-chaperone and hsp90 binding assay, Cyp40; conditions: CA1 at 10 μM
Outline: as §2

hsp90 and Unc45 = experiment: TPR co-chaperone and hsp90 binding assay, Unc45; conditions: CA1 0–10 μM
Outline: as §2

hsp90 and HOP = experiment: TPR co-chaperone and hsp90 binding assay, HOP; conditions: CA1 0–10 μM; some Figure 5 data marked * previously published, ref [31]
hsp90 and CHIP = experiment: TPR co-chaperone and hsp90 binding assay, CHIP; conditions: CA1 at 10 μM
Outline: as §2

hsp90 and FKBP52 = experiment: TPR co-chaperone and hsp90 binding assay, FKBP52; conditions: CA1 0–10 μM; some Figure 5 data marked * previously published, ref [31]
[4] = 17-AAG 100 nM and 1 μM, normalized to GAPDH, compared to DMSO

Structure (SMILES): CO[C@@H]1[C@@H](OC(N)=O)[C@@H](O)[C@H](Oc2ccc3c(O)c(NC(=O)c4ccc(O)c(CC=C(C)C)c4)c(=O)oc3c2C)OC1(C)C [novabiocin]
- disruption of immunophilins from binding to hsp90 (hsp90 and immunophilins): disrupts immunophilins from binding to hsp90

Structure (SMILES): C=CCNC1=C2C[C@@H](C)C[C@H](OC)[C@H](O)[C@@H](C)/C=C(\C)[C@H](OC(N)=O)[C@@H](OC)/C=C\C=C(/C)C(=O)NC(=CC1=O)C2=O [17-AAG]
- heat shock response triggered (heat shock response): triggering the heat shock response
- FKBP52 protein level, fold increase (FKBP52; [4]): ~ 4 fold
- luciferase activity over time (hsp90 [1]): reduce the luciferase activity over time
- HSF1 protein level, fold increase (HSF1): ~4 fold
- inhibition of FKBP51 binding to hsp90 (hsp90 and FKBP51; 17-AAG at 5 μM): only partially inhibits
- hsp90 protein level, fold increase (hsp90 [2]): ~3 fold
- GR protein level [3]: no change
- inhibition of TOM70 binding to hsp90 (hsp90 and TOM70; 17-AAG at 5 μM): only partially inhibits
- hsp70 protein level, fold increase (hsp70; 17-AAG 100 nM and 1 μM): ~ 2.5 fold
- FKBP51 protein level, fold increase (FKBP51; [4]): ~ 2 fold
- IC50 (HeLa cells): ~100 nM

Structure (SMILES): CO[C@H]1[C@H](OC(=O)c2ccc(C)[nH]2)[C@H](O)[C@@H](Oc2ccc3c(O)c(NC(=O)c4c[nH]c(C(=O)Nc5c(O)c6ccc(O[C@H]7OC(C)(C)[C@@H](OC)[C@H](OC(=O)c8ccc(C)[nH]8)[C@@H]7O)c(C)c6oc5=O)c4C)c(=O)oc3c2C)OC1(C)C [CA1, coumermycin A1]
- inhibition of Cyp40 binding to hsp90 (hsp90 and Cyp40): inhibiting
- effect on binding between hsp90 and Unc45 (hsp90 and Unc45): no impact
- heat shock response triggered (heat shock response): the HSR was not triggered
- FKBP52 protein level (FKBP52; CA1 at high concentrations, relative to control): slightly decreases
- luciferase activity over time (hsp90 [1]): reduce the luciferase activity over time
- effect on binding between hsp90 and FKBP51 (hsp90 and FKBP51; CA1 0–10 μM): no impact
- effect on binding between hsp90 and HOP (hsp90 and HOP): no impact
- inhibition of CHIP binding to hsp90 (hsp90 and CHIP): inhibiting
- inhibition of TOM70 binding to hsp90 (hsp90 and TOM70; CA1 at 10 μM): inhibiting
- effect on binding between hsp90 and FKBP52 (hsp90 and FKBP52): no impact
- hsp70 protein level (hsp70; 5 μM and 50 μM): maintenance of hsp70 protein levels
- FKBP51 protein level (FKBP51; CA1 5 μM and 50 μM): little change
